Measured values published in ChEMBL document CHEMBL4270544, “Design, synthesis and biological evaluation of a novel tubulin inhibitor 7a3 targeting the colchicine binding site” (Eur J Med Chem, 2018).
Active and inactive are the calls of the source. No cut-off for these calls is given here.

Columns and labels:
HeLa = test: Antiproliferative activity against human HeLa cells after 72 hrs by CCK8 assay; format: functional, cell-based
Procedure, shortened: (§1)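 CCK-8 proliferation assay with CA-4 as positive control. IC50 is the concentration giving 50% inhibition of proliferation. Mean ± SEM from three independent experiments.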

A549 = test: Antiproliferative activity against human A549 cells after 72 hrs by CCK8 assay; format: functional, cell-based; conditions: A549, 72 h; procedure, shortened: as §1
CT26 = test: Antiproliferative activity against mouse CT26 cells after 72 hrs by CCK8 assay; format: functional, cell-based; conditions: CT26, 72 h; procedure, shortened: as §1
MCF7 = test: Antiproliferative activity against human MCF7 cells after 72 hrs by CCK8 assay; format: functional, cell-based; conditions: MCF7, 72 h; procedure, shortened: as §1
SK-OV-3 [1] = test: Cell cycle arrest in human SKOV3 cells assessed as accumulation at G0/G1 phase at 40 nM after 24 hrs by propidium iodide staining based flow cytometry (reference value: 67.79%); format: functional
Procedure, shortened: (§2)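 SK-OV-3 cells exposed to 40, 80 or 160 nM for 24 h, with untreated cells as control. Stained with PI and analysed by flow cytometry for phase distribution. Mean ± SEM of three independent experiments; t-test against control.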

SK-OV-3 [2] = test: Cell cycle arrest in human SKOV3 cells assessed as accumulation at G2/M phase at 40 nM after 24 hrs by propidium iodide staining based flow cytometry (reference value: 24.99%); format: functional; procedure, shortened: as §2
SK-OV-3 [3] = test: Cell cycle arrest in human SKOV3 cells assessed as accumulation at G2/M phase at 80 nM after 24 hrs by propidium iodide staining based flow cytometry (reference value: 24.99%); format: functional; procedure, shortened: as §2
SK-OV-3 [4] = test: Cell cycle arrest in human SKOV3 cells assessed as accumulation at S phase at 160 nM after 24 hrs by propidium iodide staining based flow cytometry (reference value: 18.09%); format: functional; procedure, shortened: as §2
SK-OV-3 [5] = test: Induction of apoptosis in human SKOV3 cells assessed as live cells at 40 nM after 48 hrs by Annexin-V-FITC/propidium iodide staining based flow cytometry (reference value: 94.43%); format: functional
SK-OV-3 [6] = test: Induction of apoptosis in human SKOV3 cells assessed as early apoptotic cells at 40 nM after 48 hrs by Annexin-V-FITC/propidium iodide staining based flow cytometry (reference value: 0.97%); format: functional
SK-OV-3 [7] = test: Induction of apoptosis in human SKOV3 cells assessed as necrotic cells at 40 nM after 48 hrs by Annexin-V-FITC/propidium iodide staining based flow cytometry (reference value: 0.67%); format: functional
SK-OV-3 [8] = test: Induction of apoptosis in human SKOV3 cells assessed as live cells at 80 nM after 48 hrs by Annexin-V-FITC/propidium iodide staining based flow cytometry (reference value: 94.43%); format: functional
SK-OV-3 [9] = test: Induction of apoptosis in human SKOV3 cells assessed as late apoptotic cells at 80 nM after 48 hrs by Annexin-V-FITC/propidium iodide staining based flow cytometry (reference value: 3.93%); format: functional
SK-OV-3 [10] = test: Induction of apoptosis in human SKOV3 cells assessed as live cells at 160 nM after 48 hrs by Annexin-V-FITC/propidium iodide staining based flow cytometry (reference value: 94.43%); format: functional
SK-OV-3 [11] = test: Induction of apoptosis in human SKOV3 cells assessed as necrotic cells at 160 nM after 48 hrs by Annexin-V-FITC/propidium iodide staining based flow cytometry (reference value: 0.67%); format: functional
SK-OV-3 [12] = test: Antimigratory activity against human SKOV3 cells assessed as number of migrated cells at 25 nM after 24 hrs by crystal violet staining based transwell migration assay (reference value: 49.3 to 50.7); format: functional
SK-OV-3 [13] = test: Antimigratory activity against human SKOV3 cells assessed as number of migrated cells at 100 nM after 24 hrs by crystal violet staining based transwell migration assay (reference value: 49.3 to 50.7); format: functional
Bos taurus [14] = organism: Bos taurus; test: Inhibition of bovine MAP-rich tubulin polymerization at 2.5 uM measured every 1 min for 30 mins relative to control
Procedure, shortened: (§3)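 Purified tubulin polymerization followed at 37 °C by absorbance at 340 nm, read every 1 min for 30 min. Test concentrations 2.5, 10 and 40 µM. CA-4 at 10 µM served as positive control and DMSO (1%, v/v) as vehicle. Polymerization is expressed relative to the vehicle group.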

Bos taurus [15] = organism: Bos taurus; test: Inhibition of bovine MAP-rich tubulin polymerization at 40 uM measured every 1 min for 30 mins relative to control; procedure, shortened: as §3
SK-OV-3 [16] = test: Inhibition of tubulin assembly in human SKOV3 cells assessed as disorganized spindle formation at 10 to 1000 nM after 24 hrs by DAPI staining based immunofluorescence microscopic method; format: functional, cell-based
Procedure, shortened: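 SK-OV-3 cells exposed to DMSO or 10, 100 or 1000 nM for 24 h. Fixed in methanol, stained with FITC anti-β-tubulin antibody, counterstained with DAPI, and imaged by confocal microscopy.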

Mus musculus [17] = test: Area under the first moment curve (0 to 24 hrs) in C57 mouse at 50 mg/kg, ip administered as single dose by LC-MS/MS analysis; format: ADME, organism-based; conditions: in vivo
Procedure, shortened: (§4)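 Male C57 mice, one intraperitoneal dose. Blood drawn from submaxillary vein at 0, 5, 15, 30 min and 1, 2, 4, 8, 12, 24 h. Plasma measured by LC/MS/MS in MRM mode with CA-4 as internal standard. Calibration by weighted linear regression over 0.01–500 ng/mL. Parameters obtained by non-compartmental analysis.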

[18] = Terminal half life in C57 mouse at 50 mg/kg, ip administered as single dose by LC-MS/MS analysis; format: ADME, organism-based; conditions: in vivo, read-out: beta t1/2 (converted); procedure, shortened: as §4
[19] = AUC (0 to infinity) in C57 mouse at 50 mg/kg, ip administered as single dose by LC-MS/MS analysis; format: ADME, organism-based; set-up: dose 50 mg/kg, time infinity, route intraperitoneal; conditions: in vivo; procedure, shortened: as §4
Mus musculus [20] = test: Area under the first moment curve (0 to infinity) in C57 mouse at 50 mg/kg, ip administered as single dose by LC-MS/MS analysis; format: ADME, organism-based; conditions: in vivo; procedure, shortened: as §4
[21] = Mean residence time in C57 mouse at 50 mg/kg, ip administered as single dose by LC-MS/MS analysis; format: ADME, organism-based; conditions: in vivo; procedure, shortened: as §4
SK-OV-3 [22] = test: Antitumor activity against human SKOV3 cells xenografted in Balb/c mouse assessed as reduction in tumor growth at 50 mg/kg, ip administered every two days for three times measured every 3 to 4 days relative to control; format: functional; set-up: scale not given: the % may be the effect or the level left
Procedure, shortened: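 Six-week-old Balb/c nude mice given subcutaneous SK-OV-3 cells in the back. Randomised into three groups at about 200 mm3 tumour size. Dosed 50 mg/kg intraperitoneally in 5% DMSO/olive oil every two days, three times; vehicle group as control. Tumour volume and body weight tracked; six animals per group, mean ± SEM, t-test.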

Mus musculus [23] = test: Toxicity in Balb/c mouse xenografted with human SKOV3 cells assessed as pathological changes in heart at 50 mg/kg, ip administered every two days for three times by hematoxylin and eosin staining based assay; format: organism-based; conditions: in vivo
Procedure, shortened: (§5)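 In SK-OV-3 xenografted Balb/c nude mice dosed 50 mg/kg intraperitoneally in 5% DMSO/olive oil every two days, three times, organs were collected and examined after H&E staining.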

Mus musculus [24] = test: Toxicity in Balb/c mouse xenografted with human SKOV3 cells assessed as pathological changes in liver at 50 mg/kg, ip administered every two days for three times by hematoxylin and eosin staining based assay; format: organism-based; conditions: in vivo; procedure, shortened: as §5
SK-OV-3 [25] = test: Cell cycle arrest in human SKOV3 cells assessed as accumulation at G2/M phase at 160 nM after 24 hrs by propidium iodide staining based flow cytometry (reference value: 14.12%)

With `CCOc1ccc(-c2cn(C)nc2-c2cc(OC)c(OC)c(OC)c2)cc1` the IC50 (HeLa) was 32.8 nM, the IC50 (A549) was 67 nM and the IC50 (CT26) was 58 nM. It also gave an IC50 (MCF7) of 35.4 nM, an Activity (SK-OV-3 [1]) of 54.42% and an Activity (SK-OV-3 [2]) of 24.6%. It also gave an Activity (SK-OV-3 [3]) of 34.65%, an Activity (SK-OV-3 [4]) of 26.16% and an Activity (SK-OV-3 [5]) of 91.03%. For the same compound, the Activity (SK-OV-3 [6]) was 1.35%, the Activity (SK-OV-3 [7]) was 0.97% and the Activity (SK-OV-3 [8]) was 73.56%. The Activity (SK-OV-3 [9]) was 18.67%, the Activity (SK-OV-3 [10]) was 41.9% and the Activity (SK-OV-3 [11]) was 1.28%. The Activity (SK-OV-3 [12]) was 27.3, the Activity (SK-OV-3 [13]) was 18.3 and the inhibition (Bos taurus [14]) was 30.5%. The inhibition (Bos taurus [15]) was 85.3%, the inhibition (SK-OV-3 [16]) was “Active” and the AUMC (Mus musculus [17]) was 1498 hr.hr.ng/ml. The half-life [18] was 100 min, the AUC(0-inf) [19] was 1170 ng·h/mL and the AUMC (Mus musculus [20]) was 1785 hr.hr.ng/ml. The MRT [21] was 1.51 h, the Activity (SK-OV-3 [22]) was 62.8% and the Activity (Mus musculus [23]) was “Non-Toxic”. The Activity (Mus musculus [24]) was “Non-Toxic” and the Activity (SK-OV-3 [25]) was 65.79%.
